Our source for the CFU and Activity values is ChEMBL document CHEMBL1649212, “AI-2/LuxS is involved in increased biofilm formation by Streptococcus intermedius in the presence of antibiotics” (2009).

Assay [1] has as its system Streptococcus intermedius. The experiment in a line: Antimicrobial activity against Streptococcus intermedius NCTC 11324 planktonic cells assessed as bacterial count at 0.12 ug/ml (Rvb =791.7 +/- 44.10 10^8 CFU/ml). In kind it is functional. Summed up:
(§1)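 Planktonic wild-type cells were inoculated at ≈4 × 10^5 CFU/ml in TSB in ultra-low-binding plates. Media were without or with ampicillin (0.02 to 0.14 μg/ml), ciprofloxacin (0.10 to 0.35 μg/ml) or tetracycline (0.03 to 0.20 μg/ml). After 12 h at 37°C in 5% CO2 aerobic air, CFU were counted, run in parallel with the BacTiter-Glo ATP assay. Experiments were done three times in two parallels.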

For assay [2], the system named is Streptococcus intermedius. The experiment in a line: Antimicrobial activity against Streptococcus intermedius SI006 planktonic cells harboring luxS mutant gene assessed as bacterial count at 0.10 ug/ml (Rvb =757.5 +/- 80.14 10^8 CFU/ml). In kind it is functional.
Assay [3] deals with Streptococcus intermedius. The experiment in a line: Antimicrobial activity against Streptococcus intermedius SI006 planktonic cells harboring luxS mutant gene assessed as bacterial count at 0.15 ug/ml (Rvb =757.5 +/- 80.14 10^8 CFU/ml). The format is functional.
For assay [4], the system named is Streptococcus intermedius. The experiment in a line: Antimicrobial activity against Streptococcus intermedius SI006 planktonic cells harboring luxS mutant gene assessed as bacterial count at 0.08 ug/ml in presence of 0.8 nM autoinducer 4,5-dihydroxy-2,3-pentanedione (Rvb =790.8 +/- 90.09 10^8 CFU/ml). The format is functional.
Assay [5] deals with Streptococcus intermedius. The experiment in a line: Antimicrobial activity against Streptococcus intermedius NCTC 11324 biofilm assessed as biofilm bacterial count at 0.07 ug/ml (Rvb =402.9 +/- 26.88 10^5 CFU/ml). The format is functional.
The subject of assay [6] is Streptococcus intermedius. The experiment in a line: Antimicrobial activity against Streptococcus intermedius SI006 biofilm harboring luxS mutant gene assessed as biofilm bacterial count at 0.05 ug/ml (Rvb =310.8 +/- 17.10 10^5 CFU/ml). In kind it is functional.
Assay [7] deals with Streptococcus intermedius. The experiment in a line: Antimicrobial activity against Streptococcus intermedius NCTC 11324 assessed as biofilm formation at 0.05 to 0.10 ug/ml. The format is functional, organism-based. Summed up: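 Wild-type NCTC 11324 was grown overnight in TSB and inoculated into TSB with ampicillin (0.02 to 0.10 μg/ml), ciprofloxacin (0.10 to 0.28 μg/ml) or tetracycline (0.05 to 0.30 μg/ml), added at time zero. Wells held plastic coverslips and were incubated 12 h at 37°C in 5% CO2 aerobic air. Biofilm was measured as described previously. Experiments were done three times in three parallels.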

For assay [8], the system named is Streptococcus intermedius. The experiment in a line: Antimicrobial activity against Streptococcus intermedius NCTC 11324 planktonic cells assessed as bacterial count at 0.08 ug/ml (Rvb =791.7 +/- 44.10 10^8 CFU/ml). In kind it is functional. The essentials:
as §1

Assay [9] deals with Streptococcus intermedius. The experiment in a line: Antimicrobial activity against Streptococcus intermedius SI006 biofilm harboring luxS mutant gene assessed as biofilm bacterial count at 0.07 ug/ml in presence of 0.8 nM autoinducer 4,5-dihydroxy-2,3-pentanedione (Rvb =413.7 +/- 24.47 10^5 CFU/ml). In kind it is functional.
The test system of assay [10] is Streptococcus intermedius. The experiment in a line: Antimicrobial activity against Streptococcus intermedius SI006 planktonic cells harboring luxS mutant gene assessed as bacterial count at 0.12 ug/ml in presence of 0.8 nM autoinducer 4,5-dihydroxy-2,3-pentanedione (Rvb =790.8 +/- 90.09 10^8 CFU/ml). In kind it is functional.
For assay [11], the system named is Streptococcus intermedius. The experiment in a line: Antimicrobial activity against Streptococcus intermedius NCTC 11324 biofilm assessed as biofilm bacterial count at 0.05 ug/ml (Rvb =402.9 +/- 26.88 10^5 CFU/ml). The format is functional.
For assay [12], the system named is Streptococcus intermedius. The experiment in a line: Antimicrobial activity against Streptococcus intermedius SI006 planktonic cells harboring luxS mutant gene assessed as bacterial count at 0.15 ug/ml in presence of 0.8 nM autoinducer 4,5-dihydroxy-2,3-pentanedione (Rvb =790.8 +/- 90.09 10^8 CFU/ml). In kind it is functional.
The test system of assay [13] is Streptococcus intermedius. The experiment in a line: Antimicrobial activity against Streptococcus intermedius NCTC 11324 planktonic cells assessed as bacterial count at 0.15 ug/ml (Rvb =791.7 +/- 44.10 10^8 CFU/ml). In kind it is functional. Summed up:
as §1

Assay [14] concerns Streptococcus intermedius. The experiment in a line: Antimicrobial activity against Streptococcus intermedius SI006 biofilm harboring luxS mutant gene assessed as biofilm bacterial count at 0.07 ug/ml (Rvb =310.8 +/- 17.10 10^5 CFU/ml). In kind it is functional.
Assay [15] relates to Streptococcus intermedius. The experiment in a line: Antimicrobial activity against Streptococcus intermedius SI006 planktonic cells harboring luxS mutant gene assessed as bacterial count at 0.10 ug/ml in presence of 0.8 nM autoinducer 4,5-dihydroxy-2,3-pentanedione (Rvb =790.8 +/- 90.09 10^8 CFU/ml). In kind it is functional.
The test system of assay [16] is Streptococcus intermedius. The experiment in a line: Antimicrobial activity against Streptococcus intermedius SI006 biofilm harboring luxS mutant gene assessed as biofilm bacterial count at 0.05 ug/ml in presence of 0.8 nM autoinducer 4,5-dihydroxy-2,3-pentanedione (Rvb =413.7 +/- 24.47 10^5 CFU/ml). In kind it is functional.
In assay [17] the test system is Streptococcus intermedius. The experiment in a line: Antimicrobial activity against Streptococcus intermedius SI006 biofilm harboring luxS mutant gene assessed as biofilm bacterial count at 0.10 ug/ml in presence of 0.8 nM autoinducer 4,5-dihydroxy-2,3-pentanedione (Rvb =413.7 +/- 24.47 10^5 CFU/ml). In kind it is functional.
In assay [18] the test system is Streptococcus intermedius. The experiment in a line: Antimicrobial activity against Streptococcus intermedius NCTC 11324 planktonic cells assessed as bacterial count at 0.10 ug/ml (Rvb =791.7 +/- 44.10 10^8 CFU/ml). The format is functional. Summed up: as §1
In assay [19] the test system is Streptococcus intermedius. The experiment in a line: Antimicrobial activity against Streptococcus intermedius NCTC 11324 assessed as growth inhibition at 0.7 ug/ml. The format is functional. Summed up: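 Broth microdilution MIC in ultra-low-binding 96-well plates, inoculum ≈4 × 10^5. Growth was read at 595 nm, and the MIC was taken as the lowest antibiotic concentration inhibiting growth.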

Assay [20] deals with Streptococcus intermedius. The experiment in a line: Antimicrobial activity against Streptococcus intermedius SI006 planktonic cells harboring luxS mutant gene assessed as bacterial count at 0.08 ug/ml (Rvb =757.5 +/- 80.14 10^8 CFU/ml). The format is functional.
In assay [21] the test system is Streptococcus intermedius. The experiment in a line: Antimicrobial activity against Streptococcus intermedius NCTC 11324 biofilm assessed as biofilm bacterial count at 0.10 ug/ml (Rvb =402.9 +/- 26.88 10^5 CFU/ml). The format is functional.
The test system of assay [22] is Streptococcus intermedius. The experiment in a line: Antimicrobial activity against Streptococcus intermedius SI006 planktonic cells harboring luxS mutant gene assessed as bacterial count at 0.12 ug/ml (Rvb =757.5 +/- 80.14 10^8 CFU/ml). In kind it is functional.
Assay [23] relates to Streptococcus intermedius. The experiment in a line: Antimicrobial activity against Streptococcus intermedius SI006 biofilm harboring luxS mutant gene assessed as biofilm bacterial count at 0.10 ug/ml (Rvb =310.8 +/- 17.10 10^5 CFU/ml). The format is functional.

Calls of active or inactive are those of the source. No cut-off for these calls is given here.

As to `CN(C)[C@@H]1C(O)=C(C(N)=O)C(=O)[C@@]2(O)C(O)=C3C(=O)c4c(O)cccc4[C@@](C)(O)[C@H]3C[C@@H]12` [TETRACYCLINE], the CFU in assay [1] is 32 ×10⁸ /ml; in [2], 5.7 ×10⁸ /ml; in assay [3], 2 ×10⁸ /ml; in assay [4], 38.4 ×10⁸ /ml; in assay [5] it was 637.1 ×10⁵ /ml; in assay [6], 333 ×10⁵ /ml. The CFU turned out to be 61.9 ×10⁸ /ml in [8]; 253.1 ×10⁵ /ml in assay [9]; 16.3 ×10⁸ /ml in [10]; 779.2 ×10⁵ /ml in [11]; 10.1 ×10⁸ /ml in assay [12]; 24.2 ×10⁸ /ml in [13]. Besides, the CFU came out at 253.1 ×10⁵ /ml in assay [14]; 25.2 ×10⁸ /ml in [15]; 333 ×10⁵ /ml in [16]; 486.2 ×10⁵ /ml in [17]; 44.5 ×10⁸ /ml in assay [18]; 11.2 ×10⁸ /ml in [20]. Further, the CFU is listed as 610.5 ×10⁵ /ml in [21], 3 ×10⁸ /ml in assay [22] and 108.8 ×10⁵ /ml in [23]. For the same compound, the result in assay [7] was inactive. In addition, the Activity in [19] was determined as 0.7 µg/mL.
